From ChEMBL document CHEMBL4689842, “EUbOPEN Chemogenomics Library wave 1” (2021)
“And” between values parts separate entries of the source, which are not always exact repeats. Equal entries are not always repeated.

What was measured:
Assay type in all cases: toxicity, cell-based
Fibroblast [1] = assay: Multiplex assay against human fibroblast; details: 10 µM, compound concentration 10 uM
Outline: (§1)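 Hoechst33342, BioTracker Green Microtubule Cytoskeleton Dye, MitoTracker Red and Annexin V Alexa Fluor 680 were added to live cells at seeding, and imaging on a CQ1 microscope at 37°C and 5% CO2 followed compound addition. Gating by CellPathfinder machine learning separated cells into Hoechst high-intensity objects or normal cells, then normal cells into healthy, pyknosed or fragmented nuclei, then pyknosed cells into mitotic or apoptotic. Per cents of healthy-nucleus cells are reported for the tubulin, mitochondrial-mass and membrane-permeability phenotypes.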

U2OS [2] = assay: Multiplex assay against U2OS; details: human, 10 µM, compound concentration 10 uM; outline: as §1
Fibroblast [3] = assay: Incucyte cell viability with human fibroblast; details: 10 µM, compound concentration 10 uM; note: filed as whole numbers so only -1 and 0 and 1 occur
U2OS [4] = assay: Incucyte cell viability with U2OS; details: human, 10 µM, compound concentration 10 uM; note: filed as whole numbers so only -1 and 0 and 1 occur
HEK-293T [5] = assay: Incucyte cell viability with HEK293T; details: human, 10 µM, compound concentration 10 uM; note: filed as whole numbers so only -1 and 0 and 1 occur
HEK-293T [6] = assay: Multiplex assay against HEK293T; details: human, 10 µM, compound concentration 10 uM; outline: as §1;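 for Population Tubulin-Different-Phenotype (%): share of the cells with healthy nuclei that show this phenotype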
[7] = 0 h, replicate number 1, timepoint 0 hours
[8] = 6 h, replicate number 1, timepoint 6 hours
[9] = 12 h, replicate number 1, timepoint 12 hours
[10] = 18 h, replicate number 1, timepoint 18 hours
[11] = 24 h, replicate number 1, timepoint 24 hours

CCn1c(=O)c(-c2ccc(Cl)cc2Cl)cc2cnc(Nc3ccc(N4CCNCC4)c(F)c3)nc21
Population Apoptotic (%) (Fibroblast [1]; 12 h, replicate 1): 33% and 53% and 60% | Population Fragmented Nuclei (%) (Fibroblast [1]; 12 h, replicate 1): 33% and 37% and 26% | Population Healthy Nuclei (%) (Fibroblast [1]; 12 h, replicate 1): 39% and 46% and 56% | Population Hoechst High Intensity Objects (%) (Fibroblast [1]; 12 h, replicate 1): 69% and 59% and 37% | Population Mitochondria Different-Phenotype (%) (Fibroblast [1]; 12 h, replicate 1): 11% and 6% and 5% | Population Mitotic Cells (%) (Fibroblast [1]; 12 h, replicate 1): 66% and 46% and 39% | Population Normal (%) (Fibroblast [1]; 12 h, replicate 1): 30% and 41% and 62% | Population Pyknosed Nuclei (%) (Fibroblast [1]; 12 h, replicate 1): 27% and 16% | Population Fragmented Nuclei (%) (Fibroblast [1]; 12 h, replicate 2): 44% and 57% and 61% | Population Healthy Nuclei (%) (Fibroblast [1]; 12 h, replicate 2): 18% and 35% and 19% | Population Hoechst High Intensity Objects (%) (Fibroblast [1]; 12 h, replicate 2): 50% and 51% and 70% | Population Normal (%) (Fibroblast [1]; 12 h, replicate 2): 50% and 48% and 29% | Total Cell Count (Fibroblast [1]; 12 h, replicate 2): 206 and 112 and 242 | Population Apoptotic (%) (Fibroblast [1]; 24 h, replicate 1): 47% and 66% and 63% | Population Fragmented Nuclei (%) (Fibroblast [1]; 24 h, replicate 1): 40% and 37% and 23% | Population Healthy Nuclei (%) (Fibroblast [1]; 24 h, replicate 1): 32% and 38% and 58% | Population Hoechst High Intensity Objects (%) (Fibroblast [1]; 24 h, replicate 1): 72% and 65% and 42% | Population Mitochondria Different-Phenotype (%) (Fibroblast [1]; 24 h, replicate 1): 14% and 20% and 7% | Population Mitotic Cells (%) (Fibroblast [1]; 24 h, replicate 1): 52% and 33% and 36% | Population Normal (%) (Fibroblast [1]; 24 h, replicate 1): 27% and 34% and 57% | Population Pyknosed Nuclei (%) (Fibroblast [1]; 24 h, replicate 1): 24% and 17% | Population Tubulin-Different-Phenotype (%) (Fibroblast [1]; 24 h, replicate 1): 33% and 32% | Total Cell Count (Fibroblast [1]; 24 h, replicate 1): 236 and 703 and 456 | Population Apoptotic (%) (Fibroblast [1]; 24 h, replicate 2): 100% and 71% and 73% | Population Fragmented Nuclei (%) (Fibroblast [1]; 24 h, replicate 2): 41% and 62% and 53% | Population Healthy Nuclei (%) (Fibroblast [1]; 24 h, replicate 2): 31% and 23% and 24% | Population Hoechst High Intensity Objects (%) (Fibroblast [1]; 24 h, replicate 2): 44% and 54% and 74% | Population Normal (%) (Fibroblast [1]; 24 h, replicate 2): 55% and 45% and 25% | Population Pyknosed Nuclei (%) (Fibroblast [1]; 24 h, replicate 2): 26% and 13% and 22% | Total Cell Count (Fibroblast [1]; 24 h, replicate 2): 225 and 111 and 256 | Population Apoptotic (%) (Fibroblast [1]; 48 h, replicate 1): 35% | Population Fragmented Nuclei (%) (Fibroblast [1]; 48 h, replicate 1): 36% | Population Healthy Nuclei (%) (Fibroblast [1]; 48 h, replicate 1): 46% | Population Hoechst High Intensity Objects (%) (Fibroblast [1]; 48 h, replicate 1): 67% | Population Membrane Permeable-Phenotype (%) (Fibroblast [1]; 48 h, replicate 1): 30% | Population Mitochondria Different-Phenotype (%) (Fibroblast [1]; 48 h, replicate 1): 15% | Population Mitotic Cells (%) (Fibroblast [1]; 48 h, replicate 1): 64% | Population Normal (%) (Fibroblast [1]; 48 h, replicate 1): 32% | Population Pyknosed Nuclei (%) (Fibroblast [1]; 48 h, replicate 1): 16% | Population Tubulin-Different-Phenotype (%) (Fibroblast [1]; 48 h, replicate 1): 15% | Total Cell Count (Fibroblast [1]; 48 h, replicate 1): 255 | Population Apoptotic (%) (Fibroblast [1]; 48 h, replicate 2): 71% | Population Fragmented Nuclei (%) (Fibroblast [1]; 48 h, replicate 2): 60% | Population Healthy Nuclei (%) (Fibroblast [1]; 48 h, replicate 2): 31% | Population Hoechst High Intensity Objects (%) (Fibroblast [1]; 48 h, replicate 2): 76% | Population Membrane Permeable-Phenotype (%) (Fibroblast [1]; 48 h, replicate 2): 65% | Population Mitochondria Different-Phenotype (%) (Fibroblast [1]; 48 h, replicate 2): 7% | Population Mitotic Cells (%) (Fibroblast [1]; 48 h, replicate 2): 28% | Population Normal (%) (Fibroblast [1]; 48 h, replicate 2): 23% | Population Pyknosed Nuclei (%) (Fibroblast [1]; 48 h, replicate 2): 8% | Total Cell Count (Fibroblast [1]; 48 h, replicate 2): 348 | Population Apoptotic (%) (U2OS [2]; 12 h, replicate 1): 97% and 89% and 38% | Population Normal (%) (U2OS [2]; 12 h, replicate 1): 31% and 45% and 92% | Total Cell Count (U2OS [2]; 12 h, replicate 1): 204 and 465 and 202 | Population Apoptotic (%) (U2OS [2]; 12 h, replicate 2): 100% and 88% and 46% | Population Fragmented Nuclei (%) (U2OS [2]; 12 h, replicate 2): 44% and 21% and 19% | Population Membrane Permeable-Phenotype (%) (U2OS [2]; 12 h, replicate 2): 71% and 78% | Population Normal (%) (U2OS [2]; 12 h, replicate 2): 50% and 40% and 80% | Total Cell Count (U2OS [2]; 12 h, replicate 2): 206 and 130 and 83 | Population Apoptotic (%) (U2OS [2]; 24 h, replicate 1): 87% and 91% and 60% | Population Fragmented Nuclei (%) (U2OS [2]; 24 h, replicate 1): 22% and 8% | Population Normal (%) (U2OS [2]; 24 h, replicate 1): 40% and 34% and 89% | Population Pyknosed Nuclei (%) (U2OS [2]; 24 h, replicate 1): 50% and 40% and 25% | Total Cell Count (U2OS [2]; 24 h, replicate 1): 436 and 206 and 232 | Population Apoptotic (%) (U2OS [2]; 24 h, replicate 2): 100% and 53% | Population Fragmented Nuclei (%) (U2OS [2]; 24 h, replicate 2): 41% and 39% | Population Healthy Nuclei (%) (U2OS [2]; 24 h, replicate 2): 31% and 45% and 50% | Population Pyknosed Nuclei (%) (U2OS [2]; 24 h, replicate 2): 26% and 15% and 27% | Population Tubulin-Different-Phenotype (%) (U2OS [2]; 24 h, replicate 2): 84% and 86% and 29% | Total Cell Count (U2OS [2]; 24 h, replicate 2): 225 and 118 and 97 | Population Apoptotic (%) (U2OS [2]; 48 h, replicate 1): 90% | Population Fragmented Nuclei (%) (U2OS [2]; 48 h, replicate 1): 48% | Population Healthy Nuclei (%) (U2OS [2]; 48 h, replicate 1): 10% | Population Hoechst High Intensity Objects (%) (U2OS [2]; 48 h, replicate 1): 59% | Population Membrane Permeable-Phenotype (%) (U2OS [2]; 48 h, replicate 1): 75% | Population Mitochondria Different-Phenotype (%) (U2OS [2]; 48 h, replicate 1): 62% | Population Mitotic Cells (%) (U2OS [2]; 48 h, replicate 1): 9% | Population Normal (%) (U2OS [2]; 48 h, replicate 1): 40% | Population Pyknosed Nuclei (%) (U2OS [2]; 48 h, replicate 1): 41% | Population Tubulin-Different-Phenotype (%) (U2OS [2]; 48 h, replicate 1): 75% | Total Cell Count (U2OS [2]; 48 h, replicate 1): 620 | Population Apoptotic (%) (U2OS [2]; 48 h, replicate 2): 100% | Population Fragmented Nuclei (%) (U2OS [2]; 48 h, replicate 2): 43% | Population Healthy Nuclei (%) (U2OS [2]; 48 h, replicate 2): 26% | Population Hoechst High Intensity Objects (%) (U2OS [2]; 48 h, replicate 2): 56% | Population Membrane Permeable-Phenotype (%) (U2OS [2]; 48 h, replicate 2): 100% | Population Mitochondria Different-Phenotype (%) (U2OS [2]; 48 h, replicate 2): 91% | Population Mitotic Cells (%) (U2OS [2]; 48 h, replicate 2): 0% | Population Normal (%) (U2OS [2]; 48 h, replicate 2): 43% | Population Pyknosed Nuclei (%) (U2OS [2]; 48 h, replicate 2): 30% | Population Tubulin-Different-Phenotype (%) (U2OS [2]; 48 h, replicate 2): 91% | Total Cell Count (U2OS [2]; 48 h, replicate 2): 227 | Growth Rate (Fibroblast [3]; [7]): 0 | Growth Rate (Fibroblast [3]; [8]): 0 | Growth Rate (Fibroblast [3]; [9]): 0 | Growth Rate (Fibroblast [3]; [10]): 0 | Growth Rate (Fibroblast [3]; [11]): 0 | Growth Rate (U2OS [4]; [7]): 0 | Growth Rate (U2OS [4]; [8]): 0 | Growth Rate (U2OS [4]; [9]): 0 | Growth Rate (U2OS [4]; [10]): 0 | Growth Rate (U2OS [4]; [11]): 0 | Growth Rate (HEK-293T [5]; [8]): 0 | Growth Rate (HEK-293T [5]; [9]): 0 | Growth Rate (HEK-293T [5]; [10]): 0 | Growth Rate (HEK-293T [5]; [11]): 0 | Population Fragmented Nuclei (%) (HEK-293T [6]; 12 h, replicate 1): 32% and 25% and 19% | Population Hoechst High Intensity Objects (%) (HEK-293T [6]; 12 h, replicate 1): 51% and 56% and 22% | Population Membrane Permeable-Phenotype (%) (HEK-293T [6]; 12 h, replicate 1): 0% and 19% and 5% | Population Normal (%) (HEK-293T [6]; 12 h, replicate 1): 48% and 43% and 77% | Population Pyknosed Nuclei (%) (HEK-293T [6]; 12 h, replicate 1): 63% and 42% and 26% | Population Tubulin-Different-Phenotype (%) (HEK-293T [6]; 12 h, replicate 1): 40% and 64% and 37% | Population Tubulin-Different-Phenotype (%) (HEK-293T [6]; 12 h, replicate 2): 85% and 75% and 43% | Population Fragmented Nuclei (%) (HEK-293T [6]; 24 h, replicate 1): 38% and 33% and 20% | Population Normal (%) (HEK-293T [6]; 24 h, replicate 1): 40% and 41% and 81% | Total Cell Count (HEK-293T [6]; 24 h, replicate 1): 280 and 738 and 614 | Population Fragmented Nuclei (%) (HEK-293T [6]; 24 h, replicate 2): 16% and 32% and 12% | Population Healthy Nuclei (%) (HEK-293T [6]; 24 h, replicate 2): 43% and 40% and 83% | Population Normal (%) (HEK-293T [6]; 24 h, replicate 2): 39% and 33% and 93% | Population Tubulin-Different-Phenotype (%) (HEK-293T [6]; 24 h, replicate 2): 75% and 91% and 46% | Population Apoptotic (%) (HEK-293T [6]; 48 h, replicate 1): 75% | Population Fragmented Nuclei (%) (HEK-293T [6]; 48 h, replicate 1): 46% | Population Healthy Nuclei (%) (HEK-293T [6]; 48 h, replicate 1): 3% | Population Hoechst High Intensity Objects (%) (HEK-293T [6]; 48 h, replicate 1): 56% | Population Membrane Permeable-Phenotype (%) (HEK-293T [6]; 48 h, replicate 1): 0% | Population Mitochondria Different-Phenotype (%) (HEK-293T [6]; 48 h, replicate 1): 25% | Population Mitotic Cells (%) (HEK-293T [6]; 48 h, replicate 1): 24% | Population Normal (%) (HEK-293T [6]; 48 h, replicate 1): 43% | Population Pyknosed Nuclei (%) (HEK-293T [6]; 48 h, replicate 1): 50% | Population Tubulin-Different-Phenotype (%) (HEK-293T [6]; 48 h, replicate 1): 0% | Total Cell Count (HEK-293T [6]; 48 h, replicate 1): 280 | Population Apoptotic (%) (HEK-293T [6]; 48 h, replicate 2): 100% | Population Fragmented Nuclei (%) (HEK-293T [6]; 48 h, replicate 2): 32% | Population Healthy Nuclei (%) (HEK-293T [6]; 48 h, replicate 2): 38% | Population Hoechst High Intensity Objects (%) (HEK-293T [6]; 48 h, replicate 2): 63% | Population Membrane Permeable-Phenotype (%) (HEK-293T [6]; 48 h, replicate 2): 7% | Population Mitochondria Different-Phenotype (%) (HEK-293T [6]; 48 h, replicate 2): 92% | Population Mitotic Cells (%) (HEK-293T [6]; 48 h, replicate 2): 0% | Population Normal (%) (HEK-293T [6]; 48 h, replicate 2): 36% | Population Pyknosed Nuclei (%) (HEK-293T [6]; 48 h, replicate 2): 28% | Population Tubulin-Different-Phenotype (%) (HEK-293T [6]; 48 h, replicate 2): 82% | Total Cell Count (HEK-293T [6]; 48 h, replicate 2): 296
